Our source for the activation values is PubChem BioAssay AID624467 (The Scripps Research Institute Molecular Screening Center, 2012).

Screen size: about 360,000 compounds; about 3,600 (1%) were called active. Shown is part of a subset that was picked to be rich in actives. Unmarked numbers belong to inactive results.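 The calls were made as follows: active = activation above the mean activation of all test compounds in the run plus 3 SD (cut at about 38% in these data); inactive = the rest.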

In the assay the target is Trace amine-associated receptor 1 (Homo sapiens) (UniProt Q96RJ0). Description: activators of TAAR1 calcium mobilization – Fluo-8 calcium fluorescence, CHO RD-HGA16 cells, primary screen (AID 624467). The note with it: CHO RD-HGA16 TAAR1, Fluo-8 calcium fluorescence; at 3 µM; stronger effect = higher value; vehicle wells 0%, saturating PEA agonist 100%. The essentials: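 Test system: RD-HGA16 (CHO) cells co-expressing Gα16 and hTAAR1; dosing: one-point dosing at 3 µM (nominal); timing: 17-24 h seeding, 75 min 37 °C dye, 30 min RT; signal: kinetic Fluo-8 calcium fluorescence; read-out basis: % activation relative to PEA EC100 response; controls: DMSO and PEA EC100; replicates: n 1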
Chain of Trace amine-associated receptor 1 (Homo sapiens) (Q96RJ0 whole entry, looked up): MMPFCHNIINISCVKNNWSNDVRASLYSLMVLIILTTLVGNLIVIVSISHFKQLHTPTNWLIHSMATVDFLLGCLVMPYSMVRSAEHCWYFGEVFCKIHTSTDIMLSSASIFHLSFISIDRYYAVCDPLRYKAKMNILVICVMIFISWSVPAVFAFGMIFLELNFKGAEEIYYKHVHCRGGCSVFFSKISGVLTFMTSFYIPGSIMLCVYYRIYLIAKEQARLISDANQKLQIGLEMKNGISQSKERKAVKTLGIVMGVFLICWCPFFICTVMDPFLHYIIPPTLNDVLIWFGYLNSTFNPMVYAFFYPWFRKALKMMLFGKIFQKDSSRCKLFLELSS
As to `CC(C)C[C@H](NC(=O)CC1CCCC1)C(=O)N1CCC[C@H]1C(=O)NCc1ccccc1`, the activation was 1.37%.

For the compound `NS(=O)(=O)c1ccc(NC(=S)Nc2ccc(Br)c(Cl)c2)cc1`, the activation is 42.6% (active).

As to `COc1ccc(C(=O)N2CCCCC2c2cc(C(=O)Nc3ccccc3)no2)cc1` (stereo not drawn), the activation was -0.19%.

On to `O=C(/C=C/c1ccc(F)cc1)NC(=S)NNC(=O)c1cccnc1`, for which the activation is 39.6% (active).

Turning to `NC(=O)COc1ccc(/C=N/NC(=O)C2CCCN2S(=O)(=O)c2ccc(Cl)cc2)cc1` (stereo not drawn), the activation was 5.15%.

As for `CCO[C@H]1OC(C(=O)N2CCOCC2)=C[C@@H](c2ccc3c(c2)OCO3)[C@@H]1CCCO`, the activation is 5.53%.

On to `COCCNC(=O)c1cc2c(Br)ccc(Br)c2nc1N`, for which the activation is 0.74%.

As to `CC(C)c1ccc(S(=O)(=O)NC2CCCC2)cc1`, the activation was 1.12%.

Consider `O=C(Cn1c(N2CCN(C/C=C/c3ccccc3)CC2)nc2ccccc21)c1ccccc1`, for which the activation is 7.57%.

In the case of `O=C(O)C1C2C=CC(O2)C1C(=O)NCCc1cccc(Cl)c1` (stereo not drawn), the activation is 76.8% (active).

As to `CCOc1cc(C(=O)N2CCc3cc(OC)c(OC)cc3C2)ccc1OC(F)F`, the activation is 3.06%.

For the compound `O=C(CCC1CCCN(Cc2ccc(O)c(Cl)c2)C1)NCc1ccccc1F` (stereo not drawn), the activation is 5.41%.

Consider `CC[C@H](C)[C@H]1CNC(=O)C(=O)N1CC1CCN(CCc2ccc(OC)c(OC)c2)CC1`, for which the activation was -0.17%.

On to `Cc1cccc2cc(CN(Cc3nnnn3Cc3ccccc3)C3CCCC3)c(=O)[nH]c12`, for which the activation was 12%.

As to `CCCc1ccc(OCC(=O)NNC(=S)NC(=O)c2ccco2)cc1`, the activation was 83.4% (active).

Regarding `CCN(CC(=O)Nc1c(F)cccc1F)C(=O)c1ccc(S(=O)(=O)N2CCCCC2)cc1`, the activation was 8.1%.

As for `COC(=O)C1=C(C)N(Cc2ccccc2C(F)(F)F)C(=NCC2CC2)NC1c1cccc(Cl)c1` (stereo not drawn), the activation was 26.6%.

For `CC(=O)C1=C(C)N(Cc2ccccc2)C(=S)NC1c1cccc(Br)c1` (stereo not drawn), the activation is -0.24%.

Turning to `COCCCNC(=S)NC(=O)c1ccc([N+](=O)[O-])cc1`, the activation is 0.22%.

On to `CC(C)[C@H]1COCCS(=O)(=O)N1Cc1ccccc1-c1cccc2c1sc1ccccc12`, for which the activation was 1.46%.

`C=C1CCC(N(O)c2cc(C)on2)C(=C)CCC2C1CC2(C)C` (stereo not drawn): the activation is 2.74%.

As for `COC(=O)c1ccc2nc(-c3cccc(Br)c3)c(Cc3ccccc3C(F)(F)F)n2c1`, the activation is 4.12%.

As to `CCn1nccc1C(=O)Nc1ccc(S(=O)(=O)NC23CC4CC(CC(C4)C2)C3)cc1`, the activation was 42.5% (active).

Take `C=CC[C@]12C[C@@]3(O[C@H](c4ccc(C(F)(F)F)cc4)N=C3C[C@H](c3ccc(OC)cc3)[C@H]1C)N(C1CCN(Cc3ccccc3)CC1)C2=O`: the activation was 0.44%.

With `O=Cc1c(NCCc2cccc(F)c2)c2ccccc2[nH]c1=O`, the activation was 72.1% (active).

As to `CC1(c2ccc(Cl)cc2)NC(=O)N(CC(=O)c2ccc3c(c2)OCO3)C1=O` (stereo not drawn), the activation was 48.4% (active).

Consider `COc1ccc(N(C)C(=O)C2CCN(S(=O)(=O)c3cccc4nsnc34)CC2)cc1`, for which the activation was 2.99%.

Regarding `COc1ccc(N(C(=O)CNC(=O)c2ccco2)C(C(=O)NCC2CCCO2)c2ccccc2)cc1Cl` (stereo not drawn), the activation is 14%.

`CN1C(=O)CN2CCc3ccccc3C2c2cc(Cl)ccc21` (stereo not drawn): the activation was 3.95%.

On to `Cc1cc(=O)oc2c(C)c(OCC(=O)NCCN3CCOCC3)ccc12`, for which the activation is 43.2% (active).

As to `CCCCOCC1CN(CCCC)S(=O)(=O)c2c(Oc3ccc(F)cc3)cccc2O1` (stereo not drawn), the activation is 1.51%.

Take `CC(Oc1ccc(Cl)cc1)C(=O)Nc1ncccn1` (stereo not drawn): the activation is -0.09%.

On to `CC(C)(C)OC(=O)N1CCN(C(=O)c2[nH]c(C(F)(F)F)nc2-c2ccccc2)CC1`, for which the activation was 1.1%.

Consider `C=CCN=C1NC(c2cccc(C(F)(F)F)c2)C(C(=O)OC)=C(C)N1C` (stereo not drawn), for which the activation is -0.19%.

For `N#Cc1cccc(C(=O)NCC2CCN(C(=O)C(=O)c3cc4ccccc4o3)CC2)c1`, the activation is 2.73%.

With `C[C@H](O)[C@@H]1CN2CCc3ccc(-c4ccc5c(c4)OCO5)cc3[C@@H]2C[C@@H]1N(C)C(=O)C1CCCCC1`, the activation is -1.03%.

Turning to `CC(C)(C)n1ncc2c(=O)n(Cc3ccc(Cl)cc3)cnc21`, the activation was 11.1%.

For `CCCCN1C(=O)C(C)=C(C)C1OCCc1ccc(OC)c(OC)c1` (stereo not drawn), the activation is 2.56%.

`O=C(NCCc1ccccc1)/C(=C\c1ccc([N+](=O)[O-])cc1)NC(=O)c1ccccc1`: the activation was 50.3% (active).

Take `S=C(NCCCc1cnc[nH]1)NCCCN(Cc1ccc(Cl)c(Cl)c1)c1ccc(Br)cn1`: the activation was 44.3% (active).

Turning to `CC(Oc1ccc(Cl)cc1)C(=O)OCC(=O)Nc1ncc(Cl)cc1Cl` (stereo not drawn), the activation is 74.1% (active).

For `Cc1ccccc1NC(=O)Cc1nc(COC(=O)c2ccc(C(F)(F)F)cc2)cs1`, the activation was 6.08%.

Regarding `COC1=CCC2([N+](=O)[O-])CN(CC(=O)O)CC1([N+](=O)[O-])C2` (stereo not drawn), the activation was 1.51%.

In the case of `COc1ccccc1CNS(=O)(=O)c1c(C)[nH]c(C)c1C(=O)N1CCCCC1`, the activation is 0.59%.

Turning to `COc1cccc(N(CC(=O)N2CCc3ccccc3C2)S(C)(=O)=O)c1`, the activation is 47.3% (active).

Consider `CCN(CC)C(=O)CS(=O)CC(=O)Nc1cc(OCCOC)c(Cl)cc1Cl` (stereo not drawn), for which the activation is 5.84%.

Turning to `NS(=O)(=O)c1ccc(CNC(=S)NC(=O)c2ccco2)cc1`, the activation was 1.56%.

Take `O=C(NCCOc1ccccc1F)Nc1ccc(Br)cc1`: the activation was 12%.

On to `CCC1=Nc2cc(C(=O)NCCCN3CCOCC3)ccc2Sc2ccc(Br)cc21`, for which the activation was 9.87%.

In the case of `COCc1cc(N2CCN(C(=O)OC(C)(C)C)C[C@@H]2C)ccc1N1CCN(Cc2ccccc2)[C@H](C)C1`, the activation was -1.74%.

On to `Cc1ccc2c(c1)NCC(C(=O)NC1CCC(C)CC1)O2` (stereo not drawn), for which the activation is -0.02%.

As to `Cc1ccc(-c2nnc(SCC(=O)N/N=C/c3cccs3)n2-c2ccc(C)cc2)cc1`, the activation is 2.56%.

Turning to `Nc1nnn(CC(=O)N/N=C/c2ccccc2)n1`, the activation is 43.3% (active).

Turning to `COc1ccc(C(CNC(=O)c2ccc(NS(=O)(=O)c3ccc(F)c(C)c3)cc2)N(C)C)cc1` (stereo not drawn), the activation is 3.7%.

For the compound `CC1(C(=O)NS(=O)(=O)c2cccc(F)c2)CCN1C(=O)c1cccc2ccccc12` (stereo not drawn), the activation was -0.17%.

For `COc1ccc(CCNCc2c(-c3ccccc3)n(C)c3ccccc23)cc1`, the activation was 37.6% (active).

Consider `Cc1ccc(C2(C)NC(=O)N(CC(=O)Nc3ccccc3C(=O)N3CCCCC3)C2=O)cc1` (stereo not drawn), for which the activation was 9.97%.

For the compound `CC(NC(=O)CC1SC(N)=NC1=O)c1ccccc1` (stereo not drawn), the activation was 4.22%.

As to `Cc1ccccc1S(=O)(=O)Cc1ccc(C(=O)NCCN2CCCCC2C)o1` (stereo not drawn), the activation is 8.73%.

Take `CCC(C)C(N=C1NS(=O)(=O)c2ccccc21)C(=O)N1CCC(C)CC1` (stereo not drawn): the activation is 5.5%.

Regarding `CN1C(=O)C(Br)(Br)CC1c1cccnc1` (stereo not drawn), the activation is 0.34%.

`CSc1ccc(CCNC(=O)CS(=O)(=O)Cc2nc(-c3ccccc3F)oc2C)cc1`: the activation was 2.41%.

For the compound `COc1ccccc1C(=O)N1O[C@]23C=C[C@]14C[C@@H](O)CC[C@]4(C)C2CC[C@]1(C)[C@@H]([C@H](C)/C=C/[C@H](C)C(C)C)CC[C@H]13` (stereo partly drawn), the activation is -1.12%.

Consider `COC(=O)[C@H](CCSC)NC(=O)Nc1ccc(OC)cc1`, for which the activation is -1.88%.

On to `Cc1onc(-c2ccccc2)c1C(=O)NNC(=S)NC(=O)c1ccc(F)cc1`, for which the activation is 112% (active).

Regarding `Oc1ccccc1CNc1ncc(Br)cc1Br`, the activation was 4.29%.

Take `C#CCOc1ccc(/C=C2/C(=O)NN(c3ccccc3)C2=O)cc1OC`: the activation is 52.3% (active).

On to `COc1ccc(NC(=S)Nc2ccc(S(N)(=O)=O)cc2)c(C)c1`, for which the activation was 5.94%.

As for `COCCCn1c(SCC(=O)NC2CCCC2)nnc1-c1ccccc1`, the activation is 0.55%.

Regarding `O=C(Cn1nc(C(=O)O)c2ccccc2c1=O)Nc1ccc(F)cc1`, the activation is 6.51%.

With `COc1ccccc1N1CCN(C(=O)c2cn(-c3ccccc3)nc2-c2cccnc2)CC1`, the activation was 19.1%.

Regarding `C/C(CC(=O)Nc1cccc(C(F)(F)F)c1)=N\NC(=O)C(=O)NCC(C)C`, the activation is 4.66%.

In the case of `COc1ccc(CC(=O)Nc2sc(Cc3ccccc3)c(C)c2C(N)=O)cc1`, the activation was 3.38%.

With `Cc1ccc(Cn2c(C)c(C(=O)NCc3ccccc3C(F)(F)F)sc2=O)cc1`, the activation is 0.22%.

In the case of `CCOc1ccc(Br)cc1CSC(=N)N`, the activation is 70.5% (active).

With `CCc1ccc(NC(=O)N2CCc3ccccc3C2)cc1`, the activation is 31%.

In the case of `CC1CCN(C(=O)CCNC(=O)c2ccccc2)CC1`, the activation is 1.29%.

For the compound `Cc1[nH]nc2c1C(c1ccc(Br)cc1)NC2=O` (stereo not drawn), the activation was 0.5%.

In the case of `O=C1CC(Sc2ncn[nH]2)C(=O)N1c1ccccc1` (stereo not drawn), the activation is 4.92%.

For the compound `NC(=O)c1cc(-c2cccnc2)nc2ccc(Br)cc12`, the activation is 0.6%.

`CC(C)(C)c1ccc(S(=O)(=O)NCC2CCN(C(=O)C(=O)c3cc4ccccc4o3)CC2)cc1`: the activation is -0.02%.

Regarding `COc1ccc(CCNC(=O)COC(=O)c2cc(=O)c3ccccc3o2)cc1`, the activation is 17.5%.

With `O=C1CC(c2ccccc2)C(c2ccccc2)=NN1` (stereo not drawn), the activation is 2.78%.

`CC(C)(C)NCc1cc(Br)ccc1OC1CCCC1`: the activation was 1.46%.

`COc1cccc(CC(=O)N2CCN(C(=O)C(=O)c3cccc(C(F)(F)F)c3)CC2)c1`: the activation is -0.34%.

`O=C(O)Cn1cnc2c(NCc3ccccc3)ncnc21`: the activation was 2.25%.

As for `c1ccc2c(c1)C(=NC1CCCCC1)NC2=NC1CCCCC1`, the activation was 83.2% (active).

As to `Cc1cccc(N(C(=O)c2ccc(CN3CCOCC3)o2)C(C(=O)NC2CCCCC2)c2ccc(F)cc2)c1` (stereo not drawn), the activation is 0.09%.
